C2C12 statin = protects C2C12 myotubes from simvastatin toxicity. ATP luminescence, 48 h; scaled: DMSO 0, geranylgeraniol control 100. rescue of ATP level, % at 7.49 µM. actives 0.78% (n = 330,000). AID 602340;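 active means mean ATP rescue above about 67%, or every replicate alone reaching that limit, limit read from the data, passing the limit was not always enough; inconclusive means no clear call, values can overlap the other calls; inactive means mean under the limit and some replicate under it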;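 further: myotubes were challenged with 10 µM simvastatin during compound exposure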
Cneo AK release = Cryptococcus neoformans lysis via adenylate kinase release; AID 651654; C. neoformans lysis, adenylate kinase release luminescence, 4 h; normalised: neutral wells 0, clomiphene wells 100; actives 0.2% (n = 360,000); lysis activity, % at 15 µM;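 active means mean lysis activity across replicates of at least 80%, whatever share of replicates individually reach that level; inactive means mean lysis activity below 80%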
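Material – log-phase Cryptococcus neoformans yeast cells · Input – 5 × 10^6 yeast cells/mL · Medium – fresh YPD growth medium · Doses – single compound concentration per well · Timing – static 4 h at 37 °C with compound, 1 h detection · Detection – adenylate kinase release luminescence · Read-out – signal increase indicating cell lysis · Control set – Clomiphene as positive lysis control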
Xi reactivation = activators of X-chromosome reactivation in mouse fibroblasts; XiGFP mouse fibroblasts, % GFP-positive cells imaging, 3 d; cells co-treated with 5-aza-dC sensitizer; scaled so ellipticine positive control = 100%; activation, % at 7.58 µM; actives 0.055% (n = 360,000);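 active means mean normalized replicate activation at least 10% and every replicate at or above 10%; inconclusive means only one of the two criteria met; inactive means mean below 10% and not all replicates reach 10%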
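material = 68-5-11 XiGFP fibroblast line | medium = DMEM plus 5-aza-dC sensitizer | schedule = 3 days compound exposure | benchmarks = positive control ellipticine, 6 µM final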
DENV2 CPE rescue = DENV2-induced cell death inhibition. CPE inhibition, % at 9.99 µM. AID 651640. actives 1.7% (n = 350,000). DENV2-infected cells, cytopathic effect rescue, plate reader; in the data active means CPE inhibition above about 20%, passing the limit was not always enough; inconclusive means no clear call, values can overlap the other calls; tested in BHK-21 cells
Hits are given with their value; . = inactive; ? = inconclusive; / = not tested or not shown; ! = not confirmed by another sample. Most compounds without a hit are left out; they make up all but 2.1% or so of the library.

SMILES	C2C12 statin	Cneo AK release	Xi reactivation	DENV2 CPE rescue
COc1cccc(CN2[C@H](CO)[C@@H](c3ccccc3)C23CN(Cc2ccccc2)C3)c1	/	/	.	/
C[C@H]1CN([C@@H](C)CO)C(=O)c2cc(NS(=O)(=O)c3cn(C)cn3)ccc2O[C@@H]1CN(C)Cc1ccccc1	.	.	.	24
COC(=O)CCC(=O)N1CCOCCOCCN(C(=O)CCC(=O)OC)CCOCCOCC1	/	.	/	/
C[C@H](CO)N1C[C@H](C)[C@@H](CN(C)Cc2ccc(C(=O)Nc3ccccc3N)cc2)Oc2ccc(NC(=O)Nc3ccc(C(F)(F)F)cc3)cc2C1=O	82.1	.	.	.
C[C@H]1CN([C@@H](C)CO)C(=O)c2cc(NC(=O)Nc3ccc(C(F)(F)F)cc3)ccc2O[C@H]1CN(C)Cc1ccc(Cl)c(Cl)c1	.	.	.	?
CC(C)N1CCc2c(sc(NC(=O)c3cc4cc([N+](=O)[O-])ccc4s3)c2C(N)=O)C1	.	.	64.6	.
CC(C)CC#Cc1ccc2c(c1)O[C@@H](CN(C)C)[C@@H](C)CN([C@@H](C)CO)S2(=O)=O	.	.	.	27
O=C(C1CCOCC1)N1CC[C@@H]2[C@H](CO)Nc3ccc(-c4cccc(F)c4)cc3[C@@H]21	.	.	.	?
COc1cccc(NC(=O)N[C@H]2CC[C@H](CC(=O)NCc3ccncn3)O[C@H]2CO)c1	.	.	.	.
C[C@H]1CN([C@@H](C)CO)C(=O)CCCn2cc(nn2)CO[C@@H]1CN(C)C(=O)Nc1cccc2ccccc12	.	.	.	.
CCc1nc(SCc2ccccc2C)n[nH]1	.	.	.	32
CCCc1cc(=O)n2[nH]c(C)nc2n1	.	.	/	/
CN(C)CCCNC(=O)[C@H]1[C@H](CO)[C@H]2Cn3c(ccc(-c4ccccc4)c3=O)[C@@H]1N2C	.	.	.	46.7
C[C@@H]1CN([C@H](C)CO)C(=O)c2cc(NC(=O)Nc3ccc(C(F)(F)F)cc3)ccc2O[C@@H]1CN(C)Cc1ccc(Cl)c(Cl)c1	.	.	.	45.8
CCC(=O)N1CCCCN2[C@H](C1)[C@H](c1ccc(C#Cc3cccnc3)cc1)[C@@H]2CO	.	.	.	28
COc1ccc(CN(C)C[C@@H]2Oc3ccc(NC(=O)CCN4CCOCC4)cc3C(=O)N([C@H](C)CO)C[C@@H]2C)cc1	.	.	.	.
COCC(=O)Nc1ccc2c(c1)C(=O)N(C)C[C@@H](OC)[C@H](C)CN(C(=O)c1ccccc1)[C@@H](C)CO2	.	.	.	/
O=C(C[C@H]1CC[C@@H](NC(=O)Nc2ccc3c(c2)OCO3)[C@@H](CO)O1)NCc1ccc2c(c1)OCO2	.	.	.	20.3
COc1ccc2c3c(n(C)c2c1)[C@H](CO)NCC31CN(C(C)=O)C1	/	/	.	?
COc1ccc2c3c(n(C)c2c1)[C@@H](CO)NCC31CCN(S(=O)(=O)c2cccc(C)c2)CC1	/	/	.	39
COc1ccc(C2CC(=O)C(C=NCCCN3CCOCC3)=C(O)C2)cc1 (stereo unspecified)	.	.	/	/
CCCCCCCC(=O)N/N=C/c1cccnc1	.	.	/	/
CCN1C(=O)CS/C1=C(\C#N)S(=O)(=O)c1ccccc1	.	.	/	/
CCOc1ccccc1-c1nnc(CS(=O)(=O)c2ccccc2)o1	.	.	.	53
COC(=O)c1c(CC[C@@H](CO)NC(=O)N[C@H](Cn2cc(-c3cncn3C)nn2)C(C)C)oc(C(C)=O)c1C(=O)OC	/	.	/	.
SMILES	C2C12 statin	Cneo AK release	Xi reactivation	DENV2 CPE rescue
c1ccc(Cn2ncc3c(Nc4ccccc4)ncnc32)cc1	.	.	.	.
COc1ccc(S(=O)(=O)N(C)C[C@@H]2Oc3c(NC(=O)Nc4ccc5c(c4)OCO5)cccc3C(=O)N([C@@H](C)CO)C[C@@H]2C)cc1	/	.	.	27
COc1ccccc1-c1ccccc1[C@H]1[C@@H](CO)N(C(=O)C2CCC2)[C@H]1C#N	/	/	.	.
CCCCN(CCCC)c1nn[nH]n1	96	.	.	.
COc1cccc(S(=O)(=O)N(C)C[C@H]2OCc3ccccc3-c3c(n(C)c4ccccc34)C(=O)N([C@@H](C)CO)C[C@H]2C)c1	69	.	.	.
Nc1ccn([C@H]2CS[C@@H](CO)O2)c(=O)n1	.	.	/	26.6
O=C1C(Cl)=C(NCCc2ccccc2)C(=O)N1CCc1ccccc1	163.9	.	/	/
COc1ccc2c3c(n(C)c2c1)[C@H](CO)NCC31CN(C(=O)Nc2ccccc2F)C1	/	/	.	41
CO[C@H]1CN(C)C(=O)c2cc(NC(C)=O)ccc2OC[C@@H](C)N(C(=O)c2ccccn2)C[C@@H]1C	.	.	.	.
COc1ccc(CN(C)C[C@@H]2OCCCC[C@@H](C)Oc3ccc(NC(=O)c4ccccc4)cc3C(=O)N([C@H](C)CO)C[C@@H]2C)cc1	/	86	.	.
CCOc1cc(C)c(Cl)cc1S(=O)(=O)N1CCCC1	81	.	/	/
COCc1cc(=O)[nH]c(SCC(=O)Nc2ccccc2)n1	101.6	.	/	/
CCCC#Cc1ccc2c(c1)O[C@H](CN(C)C(=O)COC)[C@@H](C)CN([C@H](C)CO)S2(=O)=O	.	.	.	23
C[C@H]1CN([C@@H](C)CO)S(=O)(=O)c2ccc(Br)cc2O[C@H]1CN(C)C(=O)CN(C)C	.	.	.	37.7!
CC(C)CNC(=O)c1ccccc1NC(=O)c1ccccc1N(C)S(C)(=O)=O	.	.	/	/
O=C1c2cccc3c(O)ccc(c23)C(=O)N1Cc1ccco1	.	.	.	24
CC1CCN(C(=O)COC(=O)c2cc3ccccc3oc2=O)CC1	.	.	.	54
CC(C)CC#Cc1ccc2c(c1)O[C@@H](CN(C)C(=O)c1cnccn1)[C@@H](C)CN([C@@H](C)CO)S2(=O)=O	.	.	.	36
CCOC(=O)N1CCN(C(=S)NC(=O)c2nn(C)cc2Br)CC1	125	.	.	.
C/C=C/c1ccc([C@H]2[C@@H](CO)N(C(=O)CC)C23CN(C(=O)c2ccccc2)C3)cc1	/	/	.	29
O=C1C(C=NCCCN2CCOCC2)=C(O)c2ccccc21	124	.	/	/
Cc1nc(CCNC(=O)CC2C(=O)NCCN2CC(C)C)nc2c1CCC2 (stereo unspecified)	.	.	.	44

Screening data as filed in PubChem.
